Test results taken from PMC4059610 (Cell, 2014).

Key:
WRC = conditions: ref Nakao et al., 2008, Tai et al., 2010 (PCDH10, PCDH19), Bernadskaya et al., 2012, Stavoe et al., 2012 (DCC), 2012 (ROBO1), Karpushev et al., 2011 (ENaC); cited from earlier work
[1] = system: 2MBP-ΔWRC / GST-hPCDH10 CT interaction; assay: Competition of 2MBP-ΔWRC pull-down of PCDH10 CT; assay type: binding, human; conditions: Fig. 1D
In short: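 Immobilized 2MBP-ΔWRC bait was mixed on affinity beads with a 5- to 10-fold excess of GST-tagged PCDH10 cytoplasmic tail prey, with wild-type WIRS peptide or T8A/F9A mutant peptide as competitor. After incubation and washing, bound proteins were eluted with maltose.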

WRC / Arp2/3 complex = assay: Arp2/3-mediated pyrene-actin assembly assay; assay type: biochemical; conditions: minimal WIRS peptide; 100 nM WRC217, Fig. 5A
endogenous WRC = assay: GST-PCDH10 CT pull-down of endogenous WRC from mouse brain lysate; assay type: binding; conditions: 100 μM WIRS peptide, Fig. 6A
In short: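 Immobilized GST-PCDH10 cytoplasmic tail was incubated with mouse brain lysate on glutathione affinity beads. Competitor was buffer or 100 μM WIRS peptide, either wild type or T8A/F9A mutant. Beads were washed and bound proteins eluted with reduced glutathione. Retained endogenous WRC was detected by Western blot.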

[2] = system: endogenous PCDH10/WRC interaction; assay: Co-immunoprecipitation of WRC; assay type: binding; conditions: 5 mM WIRS peptide, anti-WAVE1, mouse brain lysate, n = 7, p = 0.00003, Fig. 6B
WRC (2MBP-ΔWRC) = assay: MBP pull-down by immobilized 2MBP-ΔWRC; assay type: binding, human; conditions: data not shown
In short: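 Bait was immobilized 2MBP-ΔWRC, either wild type or the AW form (R106A/G110W in Abi2). It was mixed on affinity beads with a 5- to 10-fold excess of GST-tagged receptor cytoplasmic tails, purified by glutathione affinity chromatography with or without ion exchange and size exclusion. Beads were incubated and washed, then eluted with maltose. Retained proteins were seen on Coomassie-stained gels.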

DCC: netrin receptor
Previously shown interaction with the WRC, biochemical or genetic (WRC): previously shown to interact with the WRC biochemically or genetically

WIRS peptide: peptide containing the conserved sequence RSFSTFGKE of PCDH10 (WRC interacting receptor sequence)
Blocking of PCDH10 CT binding to 2MBP-ΔWRC [1]: blocked this interaction | Effect on Rac1 stimulation of WRC activity (WRC / Arp2/3 complex): had no effect on Rac1 stimulation | Blocking of GST-PCDH10 CT pull-down of endogenous WRC (endogenous WRC): completely blocked the interaction | Effect on co-immunoprecipitation of PCDH10 with WRC [2]: weakened

FAT2: protocadherin FAT2, WIRS motif only found in human, mouse and chicken
Binding to WRC in vitro using its WIRS motif (WRC (2MBP-ΔWRC)): binds the WRC in vitro using its WIRS motif
